# In ChEMBL document CHEMBL1287782, “Design, synthesis, and characterization of BK channel openers based on oximation of abietane diterpene derivatives” (Bioorg Med Chem, 2010):
# Molecular target: Calcium-activated potassium channel subunit alpha-1 (Homo sapiens) (UniProt Q12791)
# Test: Activation of human BK alpha channel expressed in CHO-K1 cells assessed as ionic current at 30 uM by patch clamp electrophysiological assay relative to control
# Assay type: cell-based
# Procedure, shortened: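 Automated population patch clamp (64-hole PPC) on CHO-K1 cells stably expressing hBKα. Internal (mM): 140 KCl, 1.0 MgCl2, 20 HEPES, pH 7.25–7.3. External (mM): 137 NaCl, 4.0 KCl, 1.0 MgCl2, 2.0 CaCl2, 10 glucose, 20 HEPES, pH 7.4. Cells suspended in external solution with 20 µM BAPTA-AM before loading. Step to +100 mV from holding potential; current at 30 µM compound as % of drug-free control; n = 8.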
# Sequence of Calcium-activated potassium channel subunit alpha-1 (Homo sapiens) (Q12791 whole entry): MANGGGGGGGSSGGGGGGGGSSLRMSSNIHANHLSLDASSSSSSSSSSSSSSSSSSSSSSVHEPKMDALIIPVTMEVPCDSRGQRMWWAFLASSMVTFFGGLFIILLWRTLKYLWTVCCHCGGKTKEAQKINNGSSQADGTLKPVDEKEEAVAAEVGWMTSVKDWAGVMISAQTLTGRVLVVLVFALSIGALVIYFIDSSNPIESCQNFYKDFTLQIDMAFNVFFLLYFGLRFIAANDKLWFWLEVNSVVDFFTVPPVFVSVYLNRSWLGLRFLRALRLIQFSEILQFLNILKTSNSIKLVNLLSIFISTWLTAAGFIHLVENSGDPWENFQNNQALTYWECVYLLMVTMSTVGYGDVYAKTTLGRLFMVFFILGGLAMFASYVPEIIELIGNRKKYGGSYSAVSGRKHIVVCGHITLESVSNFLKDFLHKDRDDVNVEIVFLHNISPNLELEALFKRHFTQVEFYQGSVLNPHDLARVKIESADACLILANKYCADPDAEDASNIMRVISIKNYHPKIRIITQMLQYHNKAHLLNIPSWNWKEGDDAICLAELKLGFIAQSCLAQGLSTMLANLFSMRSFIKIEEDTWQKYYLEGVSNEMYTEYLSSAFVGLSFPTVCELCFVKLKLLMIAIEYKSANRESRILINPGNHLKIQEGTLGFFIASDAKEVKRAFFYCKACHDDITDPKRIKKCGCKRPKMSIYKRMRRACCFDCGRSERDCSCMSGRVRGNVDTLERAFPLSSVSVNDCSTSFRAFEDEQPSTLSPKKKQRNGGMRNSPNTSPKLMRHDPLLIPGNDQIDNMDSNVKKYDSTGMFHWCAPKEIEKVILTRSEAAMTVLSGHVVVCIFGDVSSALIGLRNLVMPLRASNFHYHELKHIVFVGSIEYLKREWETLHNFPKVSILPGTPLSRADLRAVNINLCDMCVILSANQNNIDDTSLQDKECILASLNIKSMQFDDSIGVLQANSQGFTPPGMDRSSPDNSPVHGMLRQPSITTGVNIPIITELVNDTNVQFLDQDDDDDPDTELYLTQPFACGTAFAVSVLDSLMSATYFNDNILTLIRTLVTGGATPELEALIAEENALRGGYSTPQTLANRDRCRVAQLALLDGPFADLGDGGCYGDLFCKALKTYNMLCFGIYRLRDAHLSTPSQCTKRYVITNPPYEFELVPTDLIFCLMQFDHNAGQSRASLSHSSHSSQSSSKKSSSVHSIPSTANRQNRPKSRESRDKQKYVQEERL
row,Structure (SMILES),Activity [%]
1,CCO/N=C1\C[C@H]2[C@](C)(C(=O)O)CCC[C@]2(C)c2cc(Cl)c(C(C)C)c(Cl)c21,212
2,C[C@]1(C(=O)O)CCC[C@]2(C)c3cc(OCCCc4ccccc4)ccc3/C(=N/OCCCc3ccccc3)C[C@@H]12,134
3,C=CCO/N=C1\C[C@H]2[C@](C)(C(=O)O)CCC[C@]2(C)c2cc(Br)c(C(C)C)cc21,237
4,CCCCCCCO/N=C1\C[C@H]2[C@](C)(C(=O)O)CCC[C@]2(C)c2cc(Cl)c(C(C)C)c(Cl)c21,111
5,CO/N=C1\C[C@H]2[C@](C)(C(=O)O)CCC[C@]2(C)c2ccc(C(C)C)cc21,153
6,CC(C)=CCO/N=C1\C[C@H]2[C@@](C)(C(=O)O)CCC[C@]2(C)c2cc(OCCCc3ccccc3)ccc21,138
7,C[C@]1(C(=O)O)CCC[C@]2(C)c3cc(OCCCc4ccccc4)ccc3/C(=N/OCCCc3ccccc3)C(O)[C@@H]12 (some centres not stated),107
8,CO/N=C1\C[C@H]2[C@@](C)(C(=O)O)CCC[C@]2(C)c2cc(OCCCc3ccccc3)ccc21,151
9,CC(C)CCO/N=C1\C[C@H]2[C@](C)(C(=O)O)CCC[C@]2(C)c2cc(Cl)c(C(C)C)c(Cl)c21,145
10,C[C@]1(C(=O)O)CCC[C@]2(C)c3cc(OCCCc4ccccc4)ccc3/C(=N/O)C[C@@H]12,134
11,C=CCO/N=C1\C[C@H]2[C@](C)(C(=O)O)CCC[C@]2(C)c2cc(Cl)c(C(C)C)c(Cl)c21,297
12,CC(C)c1ccc2c(c1)C(=O)C[C@H]1[C@](C)(C(=O)O)CCC[C@]21C,100
13,CC(C)c1cc2c(cc1Br)[C@@]1(C)CCC[C@@](C)(C(=O)O)[C@@H]1C/C2=N\O,162
14,CO/N=C1\C[C@H]2[C@](C)(C(=O)O)CCC[C@]2(C)c2cc(Br)c(C(C)C)cc21,216
15,CCCO/N=C1\C[C@H]2[C@](C)(C(=O)O)CCC[C@]2(C)c2cc(Cl)c(C(C)C)c(Cl)c21,192
16,C[C@]1(C(=O)O)CCC[C@]2(C)c3cc(OCCCc4ccccc4)ccc3/C(=N/OCc3ccccc3)C[C@@H]12,152
17,CC(C)c1ccc2c(c1)/C(=N/O)C[C@H]1[C@](C)(C(=O)O)CCC[C@]21C,121
18,CO/N=C1/c2ccc(OCCCc3ccccc3)cc2[C@@]2(C)CCC[C@](C)(C(=O)O)[C@@H]2C1O (some centres not stated),125
19,CO/N=C1\C[C@H]2[C@@](C)(C(=O)O)CCC[C@]2(C)c2cc(O)ccc21,103

row,Structure (SMILES),Activity [%]
1,C=CCO/N=C1\C[C@H]2[C@](C)(C(=O)O)CCC[C@]2(C)c2ccc(C(C)C)cc21,182
2,C=CCO/N=C1\C[C@H]2[C@@](C)(C(=O)O)CCC[C@]2(C)c2cc(OCCCc3ccccc3)ccc21,160
3,CC(C)c1cc2c(cc1Br)[C@@]1(C)CCC[C@@](C)(C(=O)O)[C@@H]1CC2=O,166
4,CO/N=C1\C[C@H]2[C@](C)(C(=O)O)CCC[C@]2(C)c2c(Cl)c(Cl)c(C(C)C)c(Cl)c21,235
5,CC(C)c1c(Cl)cc2c(c1Cl)/C(=N/OCC1CC1)C[C@H]1[C@](C)(C(=O)O)CCC[C@]21C,181
6,CC(C)=CCO/N=C1\C[C@H]2[C@](C)(C(=O)O)CCC[C@]2(C)c2cc(Cl)c(C(C)C)c(Cl)c21,126
7,CC(C)c1c(Cl)cc2c(c1Cl)/C(=N/OCC1CCCCC1)C[C@H]1[C@](C)(C(=O)O)CCC[C@]21C,129
8,C#CCO/N=C1\C[C@H]2[C@](C)(C(=O)O)CCC[C@]2(C)c2cc(Cl)c(C(C)C)c(Cl)c21,261
9,C#CCO/N=C1\C[C@H]2[C@@](C)(C(=O)O)CCC[C@]2(C)c2cc(OCCCc3ccccc3)ccc21,166
10,CC(C)c1c(Cl)cc2c(c1Cl)C(=O)C[C@H]1[C@](C)(C(=O)O)CCC[C@]21C,124
11,CC(C)c1ccc2c(c1)/C(=N/OCCCc1ccccc1)C[C@H]1[C@](C)(C(=O)O)CCC[C@]21C,143
12,CO/N=C1\C[C@H]2[C@](C)(C(=O)O)CCC[C@]2(C)c2cc(Cl)c(C(C)C)c(Cl)c21,213
13,CC(C)c1ccc2c(c1)/C(=N/OCc1ccccc1)C[C@H]1[C@](C)(C(=O)O)CCC[C@]21C,123
14,CC(C)O/N=C1\C[C@H]2[C@](C)(C(=O)O)CCC[C@]2(C)c2cc(Cl)c(C(C)C)c(Cl)c21,184
15,C#CCO/N=C1\C[C@H]2[C@](C)(C(=O)O)CCC[C@]2(C)c2ccc(C(C)C)cc21,142
16,CC(C)c1c(Cl)cc2c(c1Cl)/C(=N/O)C[C@H]1[C@](C)(C(=O)O)CCC[C@]21C,137
17,CC(C)c1c(Cl)c(Cl)c2c(c1Cl)/C(=N/O)C[C@H]1[C@](C)(C(=O)O)CCC[C@]21C,229
18,CC(C)c1c(Cl)cc2c(c1Cl)/C(=N/OCc1ccccc1)C[C@H]1[C@](C)(C(=O)O)CCC[C@]21C,151
